ChEMBL document CHEMBL2086265, “Design of inhibitors of Helicobacter pylori glutamate racemase as selective antibacterial agents: incorporation of imidazoles onto a core pyrazolopyrimidinedione scaffold to improve bioavailabilty” (Bioorg Med Chem Lett, 2012)
≈ marks a conversion by molar mass, not a printed value.

Experiments:
[1] = tested on: Helicobacter pylori; assay: Antibacterial activity against AcrAB-TolC efflux pump-dificient Helicobacter pylori; type: functional
[2] = Volume of distribution at steady state in mouse at 5 mg/kg, iv and 40 mg/kg, po; type: ADME, organism-based; conditions: in vivo, read-out: Vdss
[3] = Clearance in mouse at 5 mg/kg, iv and 40 mg/kg, po; type: ADME, organism-based; conditions: in vivo
[4] = Intrinsic clearance in human liver microsomes at 2 uM assessed per mg of protein; type: ADME, Microsome; conditions: read-out: CLH
[5] = Intrinsic clearance in mouse liver microsomes at 2 uM assessed per mg of protein; type: ADME, Microsome; conditions: read-out: CLH
[6] = Oral bioavailability in mouse at 40 mg/kg; type: ADME, organism-based; conditions: in vivo
[7] = Half life in mouse at 5 mg/kg, iv and 40 mg/kg, po; type: ADME, organism-based; conditions: in vivo
[8] = Plasma protein binding in mouse at 10 uM after 16 hrs by Dianorm method; type: ADME, cell-free; conditions: read-out: PPB (converted)
[9] = tested on: Helicobacter pylori; assay: Antibacterial activity against wild type Helicobacter pylori 055; type: functional
[10] = molecular target: T1, Glutamate racemase (Helicobacter pylori J99, UniProt Q9ZLT0); assay: Inhibition of Helicobacter pylori J99 glutamate racemase
T1 sequence (Q9ZLT0 whole entry): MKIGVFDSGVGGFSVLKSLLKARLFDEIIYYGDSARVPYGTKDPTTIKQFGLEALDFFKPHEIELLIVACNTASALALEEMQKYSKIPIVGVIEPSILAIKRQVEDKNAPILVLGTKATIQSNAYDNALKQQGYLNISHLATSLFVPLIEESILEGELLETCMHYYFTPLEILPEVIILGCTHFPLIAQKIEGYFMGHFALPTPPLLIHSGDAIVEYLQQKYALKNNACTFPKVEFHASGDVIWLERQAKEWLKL
In short: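 The racemase was expressed from the murI gene of H. pylori J99 chromosomal DNA. IC50 was taken as the mean of duplicate determinations, using a method cited from earlier work.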

[11] = tested on: Helicobacter pylori; assay: Antibacterial activity against Helicobacter pylori infected in mouse assessed as log reduction CFU at 10 mg/kg administered BID for 2 days relative to untreated control; type: functional
[12] = Dissociation constant, pKa of the compound; type: physicochemical
[13] = tested on: Helicobacter pylori; assay: Antibacterial activity against Helicobacter pylori infected in mouse assessed as log reduction CFU at 40 mg/kg administered QID for 2 days relative to untreated control
[14] = Inhibition of Staphylococcus aureus MurI
[15] = Inhibition of Enterococcus faecalis MurI
[16] = Inhibition of Escherichia coli MurI
[17] = Plasma protein binding in mouse; type: ADME, cell-free; conditions: read-out: PPB (converted)
In short: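 Plasma protein binding in mouse plasma used a […] compound solution in a dialysis plasma well, incubated at 37 °C for 16 h. Free fraction came from the ratio of drug in buffer to drug in buffer plus plasma wells, both quantified by LC/MS.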

MIC [1] [mg/L]	Vd [2] [L/kg]	clearance [3] [L/h/kg]	microsomal CLint at 2 µM [4] [µL/min/mg]	microsomal CLint at 2 µM [5] [µL/min/mg]	bioavailability [6] [%]	half-life [7] [h]	fraction unbound at 16 h, 10 µM [8]	MIC [9] [mg/L]	IC50 [10] [µM]	pKa [12]	IC50 [14] [µM]	IC50 [15] [µM]	IC50 [16] [µM]	fraction unbound [17]	SMILES	FC [11]	FC [13]
0.25 (≈ 0.525 µM)	1.2	0.84	< 17	21	76	0.7	> 0.969	2 (≈ 4.2 µM)	0.041	–	–	–	–	–	Cn1cncc1-c1c2c(=O)n(C)c(=O)n(CC3CC3)c2nn1Cc1ccnc2ccc(Cl)cc12	–	–
–	–	–	–	–	–	–	–	–	–	–	–	–	–	–	COc1c(N2CCO[C@@H](CN(C)C)C2)c(F)cc2c(=O)c(C(=O)O)cn(C3CC3)c12	5	–
0.5 (≈ 1 µM)	3.6	1.2	< 14	18	100	2.1	0.96	2 (≈ 4 µM)	0.024	7.2	–	–	–	–	C#CCn1c(=O)c2c(-c3cncn3C)n(Cc3ccnc4ccc(Cl)cc34)nc2n(CC2CC2)c1=O	–	1
–	–	0.9	–	–	13	–	–	2 (≈ 3.62 µM)	0.034	–	> 400	> 400	> 400	0.03	Cn1cc(S(C)(=O)=O)cc1-c1c2c(=O)n(C)c(=O)n(CC3CC3)c2nn1Cc1ccnc2ccc(Cl)cc12	–	–
